What is called CC50 is the concentration that lowers cell viability or growth by half. Low values mean greater toxicity to the cells, high ones lower toxicity to the cells. For orientation: EC50 means the concentration needed to bring the measured effect to its halfway point. Read a high EC50 as weaker potency.

Consider 23 molecules from ChEMBL document CHEMBL1133178, “Synthesis and evaluation of "AZT-HEPT", "AZT-pyridinone", and "ddC-HEPT" conjugates as inhibitors of HIV reverse transcriptase” (J Med Chem, 2000).

The structures appear in SMILES notation. Some results are limits rather than exact numbers.

In assay [1] the target is Human immunodeficiency virus type 1 reverse transcriptase (Human immunodeficiency virus 1) (UniProt Q72547). Kind of assay: Cytotoxic concentration which reduces the cell viability of HIV-1 LAI infected T4 lymphoblastoid CEM-SS cells by 50%. The class given is functional, cell-based.
The test system of the next assay is CEM-SS. Nature of the assay: Effective concentration required to achieve 50% inhibition of HIV-1 181C (nevirapine-resistant HIV-1) multiplication in CEM-SS cells. The class given is functional, cell-based. To be noted: Homo sapiens. The method in brief:
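CEM-SS cells infected with 100 TCID50 of nevirapine-resistant HIV-1, 30 min adsorption, then washed to remove free virus. Cultured with a range of compound concentrations for 5 days. Virus production read as reverse transcriptase activity of virions released into culture supernatants. EC50 taken from a computer-generated median effect plot of dose-effect data; means of duplicate experiments.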

In assay [2] the test system is MT4. Kind of assay: Cytotoxic concentration which reduces the cell viability of HIV-1 IIIB infected T4 lymphoblastoid MT-4 cells by 50%. The class given is functional. The note with it: Homo sapiens. The method in brief:
(§1)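 Cytotoxicity was run in parallel, in the same experiment, on uninfected, compound-treated MT-4 or CEM-SS cells cultured 5 days. Viability was measured by MTT reduction to formazan (OD 540 nm). CC50 is the concentration reducing viability by 50%, calculated by median-effect analysis; means of duplicates.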

A short description of assay [3]: Effective concentration required to achieve 50% inhibition of HIV-1 IIIB multiplication in PBM (peripheral blood mononuclear) cells. The class given is functional, Homo sapiens.
Assay [4] is described as follows: Effective concentration required to achieve 50% inhibition of HIV-2 D194 multiplication in PBM (peripheral blood mononuclear) cells. The class given is functional, Homo sapiens.
Assay [5] concerns MT4. Nature of the assay: Effective concentration required to achieve 50% inhibition of HIV-1 IIIB multiplication in hT4 lymphoblastoid MT-4 cells using MTT assay. The class given is functional, cell-based. To be noted: Homo sapiens. In short, it runs like this:
(§2)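 MT-4 cells infected with 50 TCID50 of HIV-1 IIIB; 30 min adsorption, free virus washed off, then cultured with a range of compound concentrations for 5 days. Protection from virus-induced cytopathogenicity was read by MTT reduction (OD 540 nm). EC50 taken from a median-effect plot of dose-effect data; means of duplicate experiments.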
(Tetrazolium assays rely on reduction of a dye to a coloured formazan, in cell work by metabolically active cells.)

Assay [6] is described as follows: (§3) Cytotoxic concentration which reduces the cell viability of HIV-1 IIIB infected PBM (peripheral blood mononuclear) cells. The class given is functional. The note with it: Homo sapiens.
Assay [7] deals with MT4. Kind of assay: Cytotoxic conc. which reduces the cell viability of […] T4 lymphoblastoid MT-4 cells by 50%. The class given is functional. To be noted: Homo sapiens. The method in brief: as §1
Assay [8] can be described thus: Effective conc. required to achieve 50% inhibition of HIV-1 IIIB multiplication in PBM (peripheral blood mononuclear) cells. The class given is functional, Homo sapiens.
The nature of assay [9]: Effective conc. required to achieve 50% inhibition of HIV-2 D194 multiplication in PBM (peripheral blood mononuclear) cells. The class given is functional, Homo sapiens.
Assay [10] concerns the target Human immunodeficiency virus type 1 reverse transcriptase (Human immunodeficiency virus 1) (UniProt Q72547). Nature of the assay: Cytotoxic conc. which reduces the cell viability of HIV-1 LAI infected T4 lymphoblastoid CEM-SS cells by 50%. The class given is functional, cell-based.
Assay [11] has as its system MT4. Described as §3. The class given is functional, cell-based. To be noted: Homo sapiens.
The nature of assay [12]: concentration of compound which reduces the cell viability by 50% against PBM (peripheral blood mononuclear) cells infected with HIV-1 IIIB cells. The class given is functional. The note with it: Homo sapiens.
Assay [13] deals with MT4. Nature of the assay: Cytotoxic concentration. which reduces the cell viability of […] T4 lymphoblastoid MT-4 cells by 50%. The note with it: Homo sapiens. The class given is functional. In short, it runs like this: as §1
Assay [14] in a line: Effective concentration. required to achieve 50% inhibition of HIV-2 D194 multiplication in PBM (peripheral blood mononuclear) cells. The class given is functional, Homo sapiens.
Assay [15] has as its system MT4. Kind of assay: Effective concentration. required to achieve 50% inhibition of HIV-1 IIIB multiplication in hT4 lymphoblastoid MT-4 cells using MTT assay. The class given is functional, cell-based. The note with it: Homo sapiens. The method in brief:
as §2

In [1], `CCc1c(C)nc(O)c(NC(=O)CCCCCCCCCN)c1Cc1cc(C)cc(C)c1` gave a CC50 of over 66 µM.
On the same count and under the same terms, the value for `CCc1c(C)nc(O)c(NC(=O)CCCCCCCCCNC(=O)OC(C)(C)C)c1Cc1cc(C)cc(C)c1` was over 10 µM.
Consider `CCc1c(Sc2cc(C)cc(C)c2)n(CCCCC(=O)OC)c(=O)[nH]c1=O`, for which the EC50 in the assay with CEM-SS is over 33 µM; in [3] it was 0.18 µM; in [4] it was over 33 µM; in the assay with MT4 [5], 0.33 µM. Also, the cytotoxic concentration (CC50) in the assay on MT4 [2] was over 10 µM; in [1], over 33 µM; in assay [6], over 33 µM.
For the molecule `CCc1c(Sc2cc(C)cc(C)c2)n(CCCCC(=O)NCCCCCCCCCCCCNc2ccn(C3CCC(CO)O3)c(=O)n2)c(=O)[nH]c1=O` (configuration not stated), the EC50 in the assay on CEM-SS was 0.53 µM; in [3], 0.46 µM; with MT4 [5], 6.2 µM. In addition, the CC50 in the assay on MT4 [2] is over 10 µM; in [1], over 25 µM; in assay [6] it was over 10 µM.
In assay [1], `CCc1c(C)nc(O)c(N)c1Cc1cc(C)cc(C)c1` had a CC50 of over 10 µM.
On to `Cc1cn(C2CC(N=[N+]=[N-])C(CO)O2)c(=O)n(CCC(=O)NCCCCCCCCCCN)c1=O` (configuration not stated), for which the CC50 with MT4 [2] was over 100 µM; in [1], 60 µM; in [6], 80 µM. The values for the EC50 (in assay [3]; in assay [4]; in the assay on MT4 [5]) were 40 µM, over 100 µM and over 100 µM, respectively.
In [1], `CCc1c(C)nc(O)c(NC(=O)CCCC(=O)OC)c1Cc1cc(C)cc(C)c1` had a CC50 of over 100 µM.
As to `CCc1c(C)nc(O)c(NC(=O)CNC(=O)CN)c1Cc1cc(C)cc(C)c1`, the CC50 in [1] is over 100 µM.
Turning to `CCc1c(Sc2cc(C)cc(C)c2)n(CCCCC(=O)NCCCCCCCCCCNC(=O)CCn2c(=O)c(C)cn(C3CC(N=[N+]=[N-])C(CO)O3)c2=O)c(=O)[nH]c1=O` (configuration not stated), the half-maximal effective concentration (EC50) in the assay with CEM-SS was 23 µM; in assay [3] it was 5.5 µM; in [4] it was over 25 µM; with MT4 [5] it was over 10 µM. The half-maximal cytotoxic concentration (CC50) in the assay with MT4 [2] is over 10 µM; in assay [1] it was over 25 µM; in assay [6], over 25 µM.
As to `Cc1cn([C@H]2C[C@H](N=[N+]=[N-])[C@@H](CO)O2)c(=O)[nH]c1=O` [ZIDOVUDINE], the CC50 in the assay on MT4 [7] is over 100 µM; in [10], over 100 µM; in assay [6], 75 µM. Moreover, the EC50 in [8] is 0.001 µM; in assay [9], 0.006 µM; in the assay with MT4 [5], 0.02 µM.
For `CCc1c(Sc2cc(C)cc(C)c2)n(CCCCC(=O)NCCCCCCCCCCNC(=O)CCc2cn(C3CC(N=[N+]=[N-])C(CO)O3)c(=O)[nH]c2=O)c(=O)[nH]c1=O` (configuration not stated), the EC50 with MT4 [11] was over 10 µM; with CEM-SS, over 25 µM; in [3], 5.1 µM; in [4], over 25 µM. In addition, the figures for the CC50 (in the assay on MT4 [2]; in assay [12]; in assay [1]) were 10 µM, over 25 µM and over 25 µM, respectively.
As for `CCc1c(Sc2cc(C)cc(C)c2)n(CCCCC(=O)NCCCCNC(=O)CCc2cn(C3CC(N=[N+]=[N-])C(CO)O3)c(=O)[nH]c2=O)c(=O)[nH]c1=O` (configuration not stated), the EC50 with CEM-SS was over 50 µM; in assay [3], 4.3 µM; in assay [4], over 50 µM; with MT4 [5] it was over 10 µM. Further, the values for the CC50 (with MT4 [2]; in assay [1]; in [6]) were over 10 µM, over 55 µM and over 50 µM, respectively.
`CCc1c(C)nc(O)c(NC(=O)CNC(=O)CNC(=O)OC(C)(C)C)c1Cc1cc(C)cc(C)c1` returned a CC50 in assay [1] of over 100 µM.
In turn, `CCc1c(C)nc(O)c(NC(=O)CCCC(=O)O)c1Cc1cc(C)cc(C)c1` registered a half-maximal cytotoxic concentration (CC50) in [1] of 28 µM.
The molecule `CCc1c(C)nc(O)c(NC(=O)CCCCCCCCC(=O)O)c1Cc1cc(C)cc(C)c1` showed a half-maximal cytotoxic concentration (CC50) in assay [1] of over 10 µM.
In the case of `COC(=O)CCCNC(=O)CCc1cn(C2CC(N=[N+]=[N-])C(CO)O2)c(=O)[nH]c1=O` (configuration not stated), the CC50 was 75 µM in the assay on MT4 [2], over 100 µM in assay [1] and over 100 µM in [6]. In addition, the EC50 (in [3]; in assay [4]; with MT4 [5]) was over 100 µM throughout.
On to `COC(=O)CCc1cn(C2CC(N=[N+]=[N-])C(CO)O2)c(=O)[nH]c1=O` (configuration not stated), for which the EC50 (in assay [3]; in the assay on MT4 [5]; in [14]) was over 100 µM throughout. Besides, the CC50 (in the assay on MT4 [13]; in [1]; in assay [6]) was over 100 µM throughout.
On to `CCc1c(C)nc(O)c(NC(=O)CCCCCCCCC(=O)OC)c1Cc1cc(C)cc(C)c1`, for which the CC50 in assay [1] is over 10 µM.
Turning to `[N-]=[N+]=NC1CC(n2cc(CCC(=O)NCCCCCCCCCCN)c(=O)[nH]c2=O)OC1CO` (configuration not stated), the figures for the CC50 (in the assay with MT4 [2]; in [1]; in [6]) were 60 µM, 38 µM and 77 µM, respectively. Further, the EC50 in assay [3] was 75 µM; in assay [4], 68 µM; with MT4 [5], over 100 µM.
As to `NCCCCCCCCCCCCNc1ccn(C2CCC(CO)O2)c(=O)n1` (configuration not stated), the figures for the CC50 (in the assay with MT4 [2]; in [1]; in assay [6]) were over 100 µM, 48 µM and 61 µM, respectively. Moreover, the figures for the EC50 (in assay [3]; in [4]; in the assay with MT4 [5]) were 2.9 µM, 4.7 µM and 100 µM, respectively.
In the case of `CCOC(=O)CCn1c(=O)c(C)cn(C2CC(N=[N+]=[N-])C(CO)O2)c1=O` (configuration not stated), the 50% cytotoxic concentration (CC50) (in the assay with MT4 [2]; in assay [1]; in assay [6]) was over 100 µM each time. Besides, the values for the EC50 (in assay [3]; in assay [4]; in the assay on MT4 [5]) were 2.1 µM, 8 µM and 4.3 µM, respectively.
Take `Nc1ccn([C@H]2CC[C@@H](CO)O2)c(=O)n1` [ZALCITABINE]: the 50% cytotoxic concentration (CC50) in the assay with MT4 [7] is over 100 µM; in [10], 34 µM; in assay [6] it was 10 µM. Besides, the EC50 in assay [8] came out at 0.016 µM; in [9], 0.07 µM; with MT4 [5], 2.4 µM.
As for `[N-]=[N+]=NC1CC(n2cc(CCC(=O)NCCCCN)c(=O)[nH]c2=O)OC1CO` (configuration not stated), the CC50 (in the assay with MT4 [2]; in [1]; in assay [6]) was over 100 µM in each case. For the same molecule, the EC50 (in [3]; with MT4 [15]; in [4]) was over 100 µM in each case.
